Assay results taken from ChEMBL document CHEMBL1122777, “Effect of tellurium position on the myocardial uptake of radioiodinated 18-iodotellura-17-octadecenoic acid analogues” (1984).

Legend:
Rattus norvegicus [1] = experiment: Liver uptake after 1 day was determined in female Fischer rats after [125I]-labeled compound complexed with bovine serum albumin was injected intravenously; format: functional
Summary of the method: (§1)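 Female Fischer 344 rats (fed ad libitum) under ether anaesthesia received the ¹²⁵I fatty acid in a lateral tail vein. Dose was ~3.8–4.8 μCi per rat (sp act ~125–240 mCi/mmol), given in 0.5 mL 6% bovine albumin (final ethanol 10%) after filtration. Four rats per time point were used. Tissue radioactivity is % injected dose/g, mean with range, calculated against standards of the injected solution.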

Rattus norvegicus [2] = experiment: Liver uptake after 2 hr was determined in female Fischer rats after [125I]-labeled compound complexed with bovine serum albumin was injected intravenously; format: functional; summary of the method: as §1
Rattus norvegicus [3] = experiment: Liver uptake after 30 min was determined in female Fischer rats after [125I]-labeled compound complexed with bovine serum albumin was injected intravenously; format: functional; summary of the method: as §1
Rattus norvegicus [4] = experiment: Liver uptake after 4 hr was determined in female Fischer rats after [125I]-labeled compound complexed with bovine serum albumin was injected intravenously; format: functional; summary of the method: as §1
Rattus norvegicus [5] = experiment: Liver uptake after 5 min was determined in female Fischer rats after [125I]-labeled compound complexed with bovine serum albumin was injected intravenously; format: functional; summary of the method: as §1
Rattus norvegicus [6] = experiment: Liver uptake after 60 min was determined in female Fischer rats after [125I]-labeled compound complexed with bovine serum albumin was injected intravenously; format: functional; summary of the method: as §1
Rattus norvegicus [7] = experiment: Lungs uptake after 2 hr was determined in female Fischer rats after [125I]-labeled compound complexed with bovine serum albumin was injected intravenously; format: functional; summary of the method: as §1
Rattus norvegicus [8] = experiment: Lungs uptake after 30 min was determined in female Fischer rats after [125I]-labeled compound complexed with bovine serum albumin was injected intravenously; format: functional; summary of the method: as §1
Rattus norvegicus [9] = experiment: Lungs uptake after 3 days was determined in female Fischer rats after [125I]-labeled compound complexed with bovine serum albumin was injected intravenously; format: functional; summary of the method: as §1
Rattus norvegicus [10] = experiment: Lungs uptake after 4 hr was determined in female Fischer rats after [125I]-labeled compound complexed with bovine serum albumin was injected intravenously; format: functional; summary of the method: as §1
Rattus norvegicus [11] = experiment: Lungs uptake after 5 min was determined in female Fischer rats after [125I]-labeled compound complexed with bovine serum albumin was injected intravenously; format: functional; summary of the method: as §1
Rattus norvegicus [12] = experiment: Lungs uptake after 60 min was determined in female Fischer rats after [125I]-labeled compound complexed with bovine serum albumin was injected intravenously; format: functional; summary of the method: as §1
Rattus norvegicus [13] = experiment: Thyroid uptake after 1 day was determined in female Fischer rats after [125I]-labeled compound complexed with bovine serum albumin was injected intravenously; format: functional
Summary of the method: (§2)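 Female Fischer 344 rats with free access to food and water. The 125I-labelled fatty acid (~3.8–4.8 μCi; sp act. ~125–240 mCi/mmol) was complexed with 6% bovine serum albumin (10% final ethanol), filtered, and 0.5 mL was injected via a lateral tail vein under ether anaesthesia. Four rats per time point. Values are mean % injected dose/g, calculated against injectate standards. Thyroid weight was taken as 7.5 mg/100 g body weight.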

Rattus norvegicus [14] = experiment: Thyroid uptake after 2 hr was determined in female Fischer rats after [125I]-labeled compound complexed with bovine serum albumin was injected intravenously; format: functional; summary of the method: as §2
Rattus norvegicus [15] = experiment: Thyroid uptake after 30 min was determined in female Fischer rats after [125I]-labeled compound complexed with bovine serum albumin was injected intravenously; format: functional; summary of the method: as §2
Rattus norvegicus [16] = experiment: Thyroid uptake after 4 hr was determined in female Fischer rats after [125I]-labeled compound complexed with bovine serum albumin was injected intravenously; format: functional; summary of the method: as §2
Rattus norvegicus [17] = experiment: Thyroid uptake after 60 min was determined in female Fischer rats after [125I]-labeled compound complexed with bovine serum albumin was injected intravenously; format: functional; summary of the method: as §2
Rattus norvegicus [18] = experiment: Thyroid uptake after 5 min was determined in female Fischer rats after [125I]-labeled compound complexed with bovine serum albumin was injected intravenously; format: functional; summary of the method: as §2
Rattus norvegicus [19] = experiment: Heart uptake after 60 min was determined in female Fischer rats after [125I]-labeled compound complexed with bovine serum albumin was injected intravenously; format: functional; summary of the method: as §1
Rattus norvegicus [20] = experiment: Blood uptake after 1 day was determined in female Fischer rats after [125I]-labeled compound complexed with bovine serum albumin was injected intravenously; format: functional; summary of the method: as §1
Rattus norvegicus [21] = experiment: Blood uptake after 30 min was determined in female Fischer rats after [125I]-labeled compound complexed with bovine serum albumin was injected intravenously; format: functional; summary of the method: as §1
Rattus norvegicus [22] = experiment: Blood uptake after 4 hr was determined in female Fischer rats after [125I]-labeled compound complexed with bovine serum albumin was injected intravenously; format: functional; summary of the method: as §1
Rattus norvegicus [23] = experiment: Blood uptake after 5 min was determined in female Fischer rats after [125I]-labeled compound complexed with bovine serum albumin was injected intravenously; format: functional; summary of the method: as §1
Rattus norvegicus [24] = experiment: Blood uptake after 60 min was determined in female Fischer rats after [125I]-labeled compound complexed with bovine serum albumin was injected intravenously; format: functional; summary of the method: as §1
Rattus norvegicus [25] = experiment: Heart uptake after 1 day was determined in female Fischer rats after [125I]-labeled compound complexed with bovine serum albumin was injected intravenously; format: functional; summary of the method: as §1
Rattus norvegicus [26] = experiment: Heart uptake after 2 hr was determined in female Fischer rats after [125I]-labeled compound complexed with bovine serum albumin was injected intravenously; format: functional; summary of the method: as §1
[27] = Ratio of heart to blood uptake after 120 min was determined in female Fischer rats after [125I]-labeled compound complexed with bovine serum albumin was injected intravenously; format: functional
Summary of the method: (§3)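 Female Fischer 344 rats (food and water ad libitum) given the 125I-labelled fatty acid in 6% bovine albumin with 10% final ethanol, filtered, 0.5 mL into a lateral tail vein under ether anaesthesia. Four rats per time point. Tissue activity expressed as % injected dose/g against assayed injectate standards. Mean heart/tissue ratios were calculated from mean %ID/g values.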

[28] = Ratio of heart to blood uptake after 30 min was determined in female Fischer rats after [125I]-labeled compound complexed with bovine serum albumin was injected intravenously; format: functional; summary of the method: as §3
[29] = Ratio of heart to kidneys uptake after 120 min was determined in female Fischer rats after [125I]-labeled compound complexed with bovine serum albumin was injected intravenously; format: functional, Heart/Kidney; summary of the method: as §3
[30] = Ratio of heart to kidneys uptake after 240 min was determined in female Fischer rats after [125I]-labeled compound complexed with bovine serum albumin was injected intravenously; format: functional, Heart/Kidney; summary of the method: as §3
[31] = Ratio of heart to kidneys uptake after 30 min was determined in female Fischer rats after [125I]-labeled compound complexed with bovine serum albumin was injected intravenously; format: functional, Heart/Kidney; summary of the method: as §3
[32] = Ratio of heart to kidneys uptake after 5 min was determined in female Fischer rats after [125I]-labeled compound complexed with bovine serum albumin was injected intravenously; format: functional, Heart/Kidney; summary of the method: as §3
[33] = Ratio of heart to kidneys uptake after 60 min was determined in female Fischer rats after [125I]-labeled compound complexed with bovine serum albumin was injected intravenously; format: functional, Heart/Kidney; summary of the method: as §3
[34] = Ratio of heart to liver uptake after 5 min was determined in female Fischer rats after [125I]-labeled compound complexed with bovine serum albumin was injected intravenously; format: functional; summary of the method: as §3
[35] = Ratio of heart to liver uptake after 60 min was determined in female Fischer rats after [125I]-labeled compound complexed with bovine serum albumin was injected intravenously; format: functional; summary of the method: as §3
[36] = Ratio of heart to liver uptake after 240 min was determined in female Fischer rats after [125I]-labeled compound complexed with bovine serum albumin was injected intravenously; format: functional; summary of the method: as §3
[37] = Ratio of heart to lungs uptake after 240 min was determined in female Fischer rats after [125I]-labeled compound complexed with bovine serum albumin was injected intravenously; format: functional; summary of the method: as §3
[38] = Ratio of heart to lungs uptake after 30 min was determined in female Fischer rats after [125I]-labeled compound complexed with bovine serum albumin was injected intravenously; format: functional; summary of the method: as §3
[39] = Ratio of heart to lungs uptake after 5 min was determined in female Fischer rats after [125I]-labeled compound complexed with bovine serum albumin was injected intravenously; format: functional; summary of the method: as §3
[40] = Ratio of heart to liver uptake after 30 min was determined in female Fischer rats after [125I]-labeled compound complexed with bovine serum albumin was injected intravenously; format: functional; summary of the method: as §3
Rattus norvegicus [41] = experiment: Heart uptake after 4 hr was determined in female Fischer rats after [125I]-labeled compound complexed with bovine serum albumin was injected intravenously; format: functional; summary of the method: as §1

In the case of `O=C(O)CCCCCCC[Te]CCCCCCC/C=C/I`, the Injected dose/g (Rattus norvegicus [1]) was 1.64%, the Injected dose/g (Rattus norvegicus [2]) was 4.66% and the Injected dose/g (Rattus norvegicus [3]) was 5.69%. For the same molecule, the Injected dose/g (Rattus norvegicus [4]) was 3.76%, the Injected dose/g (Rattus norvegicus [5]) was 6.41% and the Injected dose/g (Rattus norvegicus [6]) was 4.87%. It also gave an Injected dose/g (Rattus norvegicus [7]) of 1.43%, an Injected dose/g (Rattus norvegicus [8]) of 1.52% and an Injected dose/g (Rattus norvegicus [9]) of 0.34%. For the same molecule, the Injected dose/g (Rattus norvegicus [10]) was 1.21%, the Injected dose/g (Rattus norvegicus [11]) was 1.63% and the Injected dose/g (Rattus norvegicus [12]) was 1.57%. It also gave an Injected dose/g (Rattus norvegicus [13]) of 294%, an Injected dose/g (Rattus norvegicus [14]) of 38.5% and an Injected dose/g (Rattus norvegicus [15]) of 15%. The Injected dose/g (Rattus norvegicus [16]) was 66.9%, the Injected dose/g (Rattus norvegicus [17]) was 24.8% and the Injected dose/g (Rattus norvegicus [18]) was 9.21%. It also gave an Injected dose/g (Rattus norvegicus [19]) of 5.17%, an Injected dose/g (Rattus norvegicus [20]) of 0.46% and an Injected dose/g (Rattus norvegicus [21]) of 0.45%. It also gave an Injected dose/g (Rattus norvegicus [22]) of 0.53%, an Injected dose/g (Rattus norvegicus [23]) of 0.23% and an Injected dose/g (Rattus norvegicus [24]) of 0.36%. For the same molecule, the Injected dose/g (Rattus norvegicus [25]) was 0.86%, the Injected dose/g (Rattus norvegicus [26]) was 3.9% and the Ratio [27] was 9. It also gave a Ratio [28] of 8, a Ratio [29] of 3.1 and a Ratio [30] of 2.9. For the same molecule, the Ratio [31] was 3.7, the Ratio [32] was 3.1 and the Ratio [33] was 3.4. The Ratio [34] was 0.75, the Ratio [35] was 1.06 and the Ratio [36] was 0.93. For the same molecule, the Ratio [37] was 2.9, the Ratio [38] was 2.5 and the Ratio [39] was 2.9. It also gave a Ratio [40] of 0.66 and an Injected dose/g (Rattus norvegicus [41]) of 3.51%.

`O=C(O)CCCCCCCCC[Te]CCCCC/C=C/I` gave an Injected dose/g (Rattus norvegicus [1]) of 0.52%, an Injected dose/g (Rattus norvegicus [2]) of 3.47% and an Injected dose/g (Rattus norvegicus [3]) of 6.49%. It also gave an Injected dose/g (Rattus norvegicus [4]) of 2.52%, an Injected dose/g (Rattus norvegicus [5]) of 8.33% and an Injected dose/g (Rattus norvegicus [6]) of 5.15%. It also gave an Injected dose/g (Rattus norvegicus [7]) of 2.02%, an Injected dose/g (Rattus norvegicus [8]) of 2.06% and an Injected dose/g (Rattus norvegicus [9]) of 0.32%. The Injected dose/g (Rattus norvegicus [10]) was 1.59%, the Injected dose/g (Rattus norvegicus [11]) was 2.49% and the Injected dose/g (Rattus norvegicus [12]) was 2.07%. The Injected dose/g (Rattus norvegicus [13]) was 221%, the Injected dose/g (Rattus norvegicus [14]) was 45% and the Injected dose/g (Rattus norvegicus [15]) was 29%. For the same molecule, the Injected dose/g (Rattus norvegicus [16]) was 72%, the Injected dose/g (Rattus norvegicus [17]) was 37% and the Injected dose/g (Rattus norvegicus [18]) was 29%. For the same molecule, the Injected dose/g (Rattus norvegicus [19]) was 3.63%, the Injected dose/g (Rattus norvegicus [20]) was 0.62% and the Injected dose/g (Rattus norvegicus [21]) was 0.66%. The Injected dose/g (Rattus norvegicus [22]) was 1.03%, the Injected dose/g (Rattus norvegicus [23]) was 0.45% and the Injected dose/g (Rattus norvegicus [24]) was 0.67%. The Injected dose/g (Rattus norvegicus [25]) was 0.69%, the Injected dose/g (Rattus norvegicus [26]) was 3.8% and the Ratio [27] was 5. It also gave a Ratio [28] of 5, a Ratio [29] of 2.5 and a Ratio [30] of 1.7. The Ratio [31] was 1.5, the Ratio [32] was 1.4 and the Ratio [33] was 1. It also gave a Ratio [34] of 0.37, a Ratio [35] of 0.7 and a Ratio [36] of 0.97. The Ratio [37] was 1.5, the Ratio [38] was 1.6 and the Ratio [39] was 1.2. The Ratio [40] was 0.47 and the Injected dose/g (Rattus norvegicus [41]) was 2.44%.
